For data set [1], the target named is 3',5'-cyclic-AMP phosphodiesterase 4B (Homo sapiens, UniProt Q07343). The data set can be described thus: Inhibition of human His6-tagged PDE4B (152-487) expressed in Escherichia coli BL21 (DE3) after 1 hr.
A short description of data set [2]: Inhibition of PDE4 expressed in HEK293 cells coexpressing cyclic nucleotide gated ion channel mutant assessed as inhibition of NECA-induced cAMP production treated 15 mins before NECA challenge measured after 45 mins by FLIPR assay. The class given is cell-based. (cAMP levels reflect the balance of adenylyl cyclase and phosphodiesterase activity.)
Data set [3] is described as follows: Solubility in 0.1 M phosphate buffer at pH 7.4 by shake-flask method. Type of data set: physicochemical. The method in brief: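 Shake-flask solubility in 0.1 M phosphate buffer, pH 7.4.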
The subject of data set [4] is HEK293. The data set is described as follows: Inhibition of PDE4 expressed in HEK293 cells coexpressing cyclic nucleotide gated ion channel mutant assessed as inhibition of NECA-induced cAMP production at 70 uM treated 15 mins before NECA challenge measured after 45 mins by FLIPR assay. Type of data set: cell-based.
Data set [5] is described as follows: Solubility in water. The class given is physicochemical.
The species named for data set [6] is Oryctolagus cuniculus. The data set can be described thus: Antiinflammatory activity in rabbit assessed as inhibition of lacrimal gland inflammation-induced dry eye at 10 ng/ml to 10 ug/ml bid for 4 days. Type of data set: functional, organism-based. As to conditions: Lachrymal gland. Summed up: (§1)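 Rabbit dry eye induced by lacrimal gland inflammation. Compound given topically b.i.d. for 4 days. Read-out is corneal staining, scored as percent inhibition versus vehicle, with dexamethasone (100 µg/mL) as positive control. Statistics by ANOVA with Dunnett's post-test.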

Data set [7] has as its system Rattus norvegicus. The data set can be described thus: Induction of tear secretion in rat at 100 ug/ml by topical administration after 10 mins by phenol red thread test. The class given is functional, organism-based. The method in brief: (§2)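 Rats received compound topically, and tear secretion was measured 10 min later by phenol red thread test. Percent increase is relative to untreated animals, and significance is versus saline by ANOVA with Dunnett's post-test. Positive control was isoproterenol (10 µg/mL).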

In data set [8] the test system is Rattus norvegicus. The data set can be described thus: Induction of tear secretion in rat at 10 ug/ml by topical administration after 10 mins by phenol red thread test. The class given is functional, organism-based. The method in brief:
as §2

For data set [9], the species on record is Oryctolagus cuniculus. The data set can be described thus: Antiinflammatory activity in rabbit assessed as inhibition of lacrimal gland inflammation-induced dry eye at 0.001 to 10 ug/ml bid for 4 days. The class given is functional, organism-based. The following applies: Lachrymal gland, 0.01 to 10 ug/ml, in the assay text read “0.01 to 10 ug/ml” for “0.001 to 10 ug/ml”. The method in brief: as §1

Values after ≈ are worked out from the molar mass of the structure shown. Active and inactive are the calls of the source. The rule behind the calls is not given here.

Chain of 3',5'-cyclic-AMP phosphodiesterase 4B (Q07343 whole entry): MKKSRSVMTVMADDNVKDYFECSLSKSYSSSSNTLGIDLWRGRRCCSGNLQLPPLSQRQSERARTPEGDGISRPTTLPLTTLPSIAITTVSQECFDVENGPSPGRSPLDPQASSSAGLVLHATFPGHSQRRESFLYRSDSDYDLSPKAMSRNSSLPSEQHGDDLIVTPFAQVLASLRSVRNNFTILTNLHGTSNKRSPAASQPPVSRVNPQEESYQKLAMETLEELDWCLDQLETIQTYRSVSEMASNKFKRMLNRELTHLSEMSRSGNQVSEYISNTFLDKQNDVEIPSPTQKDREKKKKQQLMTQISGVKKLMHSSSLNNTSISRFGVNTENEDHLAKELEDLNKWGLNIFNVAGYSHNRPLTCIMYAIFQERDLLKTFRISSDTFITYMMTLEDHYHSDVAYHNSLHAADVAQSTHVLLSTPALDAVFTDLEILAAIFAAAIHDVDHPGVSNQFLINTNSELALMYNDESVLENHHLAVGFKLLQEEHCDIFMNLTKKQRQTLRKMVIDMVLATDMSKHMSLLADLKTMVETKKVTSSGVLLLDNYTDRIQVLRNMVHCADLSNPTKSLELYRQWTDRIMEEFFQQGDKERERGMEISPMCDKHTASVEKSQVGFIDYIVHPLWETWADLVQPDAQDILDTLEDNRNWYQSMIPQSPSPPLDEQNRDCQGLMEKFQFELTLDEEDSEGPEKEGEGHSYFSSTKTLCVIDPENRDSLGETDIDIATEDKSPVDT

By IC50 is commonly meant the concentration at which inhibition is half-maximal. The solubility (thermodynamic) is the concentration in solution at equilibrium with solid. `COc1ccc2c(Nc3c(Cl)cncc3Cl)cc(=O)oc2c1OCCCCC(=O)O`: the results for the IC50 in [1] and in [2] were 43 nM and 730 nM, respectively. For the same compound, in [3], the solubility (thermodynamic) came to 500 µg/mL (≈ 1100 µM).

For `COc1ccc2c(Nc3c(Cl)cncc3Cl)nccc2c1OC1CCCC1`, half-maximal inhibition in [1] (IC50) required 500 nM. Moreover, in data set [4], the inhibition result is “inactive”.

For `O=C(Nc1c(Cl)cncc1Cl)c1ccc(OC(F)F)c(OCC2CC2)c1` [ROFLUMILAST], in data set [2], the IC50 is 1 nM.

Usually solubility stands for the concentration that dissolves in the medium under given conditions. For the compound `COc1ccc2c(Nc3c(Cl)cncc3Cl)cc(=O)oc2c1OCCCCCC(=O)O`, the IC50 in data set [1] was found to be 17 nM; in data set [2], 280 nM. In [3], this compound registered a thermodynamic solubility of 900 µg/mL (≈ 1930 µM). In data set [5], the concentration in solution (solubility) was 900 µg/mL (≈ 1930 µM).

With `COc1ccc2c(Nc3c(Cl)cncc3Cl)cc(=O)oc2c1OCCCC(=O)O`, the 50% inhibitory concentration (IC50) was determined as 80 nM in [1] and 890 nM in data set [2].

Take `COc1ccc2c(Nc3c(Cl)cncc3Cl)cc(=O)oc2c1OCCCCCN(C)C`: the values for the IC50 in [1] and in [2] were 21 nM and 660 nM, respectively. Besides, the thermodynamic solubility in [3] was 60 µg/mL (≈ 129 µM).

Regarding `COc1ccc2c(Nc3c(Cl)cncc3Cl)cc(=O)oc2c1OCCCCCCCC(=O)O`, the IC50 in data set [1] turned out to be 2 nM; in data set [2] it was 40 nM. The compound also had a solubility (thermodynamic) in [3] of 300 µg/mL (≈ 606 µM).

`COc1ccc2c(Nc3c(Cl)cncc3Cl)cc(=O)oc2c1OCCCCCCC(=O)O`: the IC50 in data set [1] was found to be 2 nM; in [2] it was 120 nM. Besides, the solubility (thermodynamic) in [3] amounted to 1400 µg/mL (≈ 2910 µM). For the same compound, the solubility in [5] turned out to be 1400 µg/mL (≈ 2910 µM).

On to `COc1ccc(C(=O)Nc2c(Cl)cncc2Cl)cc1OC1CCCC1`, for which, in [2], the IC50 was determined as 13 nM.

`COc1ccc2c(Nc3c(Cl)cncc3Cl)nncc2c1OC1CCCC1`: the IC50 in [1] stood at 400 nM; in data set [2], 1100 nM.

On to `COc1ccc2c(Nc3c(Cl)cncc3Cl)ncnc2c1OC1CCCC1`, for which the IC50 in data set [1] is 2300 nM; in data set [2] it was 10000 nM.

As to `COc1ccc2c(Nc3c(Cl)cncc3Cl)cc(=O)oc2c1OCCCCCCN(C)C`, the IC50 in [1] amounted to 5 nM; in data set [2], 180 nM.

Consider `COc1ccc2c(Nc3c(Cl)cncc3Cl)cc(=O)oc2c1OCCCCN(C)C`, for which the IC50 in data set [1] came to 45 nM; in [2] it was 1820 nM. The outcome in data set [6], in data set [7], in data set [8] and in [9] was Active. The thermodynamic solubility in data set [3] was 1800 µg/mL (≈ 3980 µM).

As to `COc1ccc2c(Nc3c(Cl)cncc3Cl)cc(=O)oc2c1OCC(=O)O`, the IC50 came to 1180 nM in [1] and 5350 nM in data set [2].

In the case of `COc1ccc2c(Nc3c(Cl)cncc3Cl)cc(=O)oc2c1OCCCN(C)C`, the IC50 is 670 nM in data set [1] and more than 30000 nM in data set [2].

For the compound `COc1ccc2c(Nc3c(Cl)cncc3Cl)coc2c1OC1CCCC1`, the IC50 in data set [1] is 16000 nM; in data set [2], more than 30000 nM.

Regarding `COc1ccc2c(Nc3c(Cl)cncc3Cl)cc(=O)oc2c1OCCCCCCCCN(C)C`, the IC50 is 2 nM in data set [1] and 150 nM in data set [2].

For the compound `COc1ccc2c(Nc3c(Cl)cncc3Cl)cc(=O)oc2c1OCCCCCCCCC(=O)O`, the IC50 worked out at 1 nM in data set [1] and 30 nM in data set [2]. Also, the solubility (thermodynamic) in data set [3] was 300 µg/mL (≈ 589 µM).

As to `COc1ccc2c(Nc3c(Cl)cncc3Cl)cc(=O)oc2c1OCCCCCCCN(C)C`, the results for the IC50 in data set [1] and in [2] were 3 nM and 150 nM, respectively.

With `COc1ccc2c(Nc3c(Cl)cncc3Cl)ccnc2c1OC1CCCC1`, the results for the IC50 in [1] and in [2] were 3300 nM and 8200 nM, respectively.

As to `COc1ccc2c(Nc3c(Cl)cncc3Cl)cc(=O)oc2c1OC1CCCC1`, the IC50 in data set [2] is 28 nM. The compound further displayed a solubility (thermodynamic) in [3] of 0.3 µg/mL (≈ 0.712 µM).

Turning to `COc1ccc2c(c1OC1CCCC1)OCCC2Nc1c(Cl)cncc1Cl` (stereo not given), the IC50 in [1] and in data set [2] was more than 30000 nM throughout.
